Reference: ChEMBL document CHEMBL1145383, “Synthesis of stable and potent delta/mu opioid peptides: analogues of H-Tyr-c[D-Cys-Gly-Phe-D-Cys]-OH by ring-closing metathesis” (J Med Chem, 2007)
pEC50, pIC50, pKi: −log10 of the molar value.

How the values were obtained:
Mu-type opioid receptor [1] = target: Mu-type opioid receptor (Cavia porcellus, UniProt P97266); test: Agonist activity at mu opioid receptor in isolated guinea pig ileum assessed as inhibition of electrically-evoked myenteric muscle contraction; format: functional, tissue-based
Sequence of Mu-type opioid receptor (Cavia porcellus, UniProt P97266) (P97266 whole entry): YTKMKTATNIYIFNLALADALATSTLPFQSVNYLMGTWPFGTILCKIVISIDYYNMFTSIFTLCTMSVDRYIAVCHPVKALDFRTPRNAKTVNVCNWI
Procedure, shortened: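 Longitudinal muscle-myenteric plexus from male Hartley guinea pigs (150–400 g), in oxygenated (95% O2/5% CO2) Krebs bicarbonate at 37 °C. Tension 1 g, transmural stimulation at 0.1 Hz with 0.4 ms pulses at supramaximal voltage. Agonist left 3 min, then washout and 8 min re-equilibration. IC50 by nonlinear least-squares Hill fit of mean data from at least four tissues.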

[2] = target: Delta-type opioid receptor (Mus musculus, UniProt P32300); test: Agonist activity at delta opioid receptor in mouse vas deferens assessed as inhibition of electrically-evoked muscle contraction; format: functional, tissue-based
Sequence of Delta-type opioid receptor (Mus musculus, UniProt P32300) (P32300 whole entry): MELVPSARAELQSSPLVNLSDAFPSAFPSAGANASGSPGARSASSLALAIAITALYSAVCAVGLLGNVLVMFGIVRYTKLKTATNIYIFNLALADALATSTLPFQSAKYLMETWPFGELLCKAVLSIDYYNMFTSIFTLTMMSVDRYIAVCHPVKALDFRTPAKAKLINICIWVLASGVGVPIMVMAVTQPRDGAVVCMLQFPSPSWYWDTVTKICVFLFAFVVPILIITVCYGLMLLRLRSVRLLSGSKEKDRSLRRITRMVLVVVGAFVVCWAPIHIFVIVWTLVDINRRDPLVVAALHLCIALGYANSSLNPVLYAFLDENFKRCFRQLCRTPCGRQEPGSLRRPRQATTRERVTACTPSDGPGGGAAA
Procedure, shortened: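 Mouse vas deferens from male ICR mice (25–30 g), bathed in oxygenated (95% O2/5% CO2) magnesium-free Krebs bicarbonate at 37 °C. Tension 0.5 g, stimulated transmurally at 0.1 Hz with 2.0 ms pulses at supramaximal voltage. Agonist contact 3 min, then rinse and 8 min recovery. IC50 from Hill fit of mean data, n ≥ 4 tissues.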

[3] = target: Kappa-type opioid receptor (Cavia porcellus, UniProt P41144); test: Displacement of [3H]U-69593 from kappa opioid receptor in guinea pig brain membrane; format: cell membranes
Sequence of Kappa-type opioid receptor (P41144 whole entry): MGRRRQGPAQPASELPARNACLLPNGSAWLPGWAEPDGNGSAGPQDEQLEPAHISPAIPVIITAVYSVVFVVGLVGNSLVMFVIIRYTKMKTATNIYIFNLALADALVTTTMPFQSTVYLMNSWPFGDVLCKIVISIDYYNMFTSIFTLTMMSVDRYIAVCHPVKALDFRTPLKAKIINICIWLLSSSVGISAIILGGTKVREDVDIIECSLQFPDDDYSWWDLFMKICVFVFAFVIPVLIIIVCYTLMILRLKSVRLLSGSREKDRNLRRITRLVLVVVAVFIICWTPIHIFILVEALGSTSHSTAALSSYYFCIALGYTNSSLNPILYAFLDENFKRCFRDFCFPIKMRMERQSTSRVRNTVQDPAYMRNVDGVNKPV

Mu-type opioid receptor [4] = target: T1, Mu-type opioid receptor (Homo sapiens, UniProt P35372); test: Agonist activity at human mu opioid receptor by [35S]GTP-gamma-S binding assay; format: functional
T1 sequence (P35372 whole entry): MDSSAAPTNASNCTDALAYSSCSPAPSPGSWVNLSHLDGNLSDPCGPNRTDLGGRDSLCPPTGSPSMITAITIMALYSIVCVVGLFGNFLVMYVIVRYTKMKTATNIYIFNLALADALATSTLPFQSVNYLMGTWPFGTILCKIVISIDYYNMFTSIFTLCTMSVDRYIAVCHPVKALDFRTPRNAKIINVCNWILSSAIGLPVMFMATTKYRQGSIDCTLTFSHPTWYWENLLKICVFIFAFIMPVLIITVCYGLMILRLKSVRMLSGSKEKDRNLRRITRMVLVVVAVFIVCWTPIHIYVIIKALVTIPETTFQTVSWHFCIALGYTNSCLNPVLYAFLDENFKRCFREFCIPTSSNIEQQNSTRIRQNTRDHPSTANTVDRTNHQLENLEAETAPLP

[5] = target: T2, Delta-type opioid receptor (Homo sapiens, UniProt P41143); test: Agonist activity at human delta opioid receptor by [35S]GTP-gamma-S binding assay relative to control; format: functional
T2 sequence (P41143 whole entry): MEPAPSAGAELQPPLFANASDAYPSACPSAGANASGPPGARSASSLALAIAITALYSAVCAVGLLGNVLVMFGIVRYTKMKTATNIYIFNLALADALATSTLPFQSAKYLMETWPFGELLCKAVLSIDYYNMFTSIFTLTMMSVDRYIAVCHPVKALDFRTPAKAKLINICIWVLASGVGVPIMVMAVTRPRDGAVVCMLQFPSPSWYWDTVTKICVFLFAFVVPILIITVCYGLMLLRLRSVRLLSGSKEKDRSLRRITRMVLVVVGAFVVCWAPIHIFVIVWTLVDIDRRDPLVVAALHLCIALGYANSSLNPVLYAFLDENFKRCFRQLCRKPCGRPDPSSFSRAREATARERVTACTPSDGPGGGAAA

Mu-type opioid receptor [6] = target: T1, Mu-type opioid receptor; test: Agonist activity at human mu opioid receptor by [35S]GTP-gamma-S binding assay relative to control; format: functional
[7] = target: T2, Delta-type opioid receptor; test: Agonist activity at human delta opioid receptor by [35S]GTP-gamma-S binding assay; format: functional
Procedure, shortened: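 Cells expressing hDOR were incubated with increasing test concentrations plus 0.1 nM [35S]GTPγS, in duplicate, for 90 min at 30 °C. Reaction stopped by vacuum filtration through GF/B filters pretreated with assay buffer. Filters washed four times with ice-cold 15 mM Tris/120 mM NaCl, pH 7.4, and bound label counted by liquid scintillation after overnight extraction.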

`C=CC[C@@H](NC(=O)[C@H](Cc1ccccc1)NC(=O)CNC(=O)[C@@H](CC=C)NC(=O)[C@@H](N)Cc1ccc(O)cc1)C(=O)O` showed a pIC50 (Mu-type opioid receptor [1]) of 7.47, a pIC50 [2] of 8.24 and a pKi [3] of 5.41.
In the case of `N[C@@H](Cc1ccc(O)cc1)C(=O)N[C@@H]1C/C=C\C[C@H](C(=O)O)NC(=O)[C@H](Cc2ccccc2)NC(=O)CNC1=O`, the pEC50 (Mu-type opioid receptor [4]) was 8.63, the pIC50 (Mu-type opioid receptor [1]) was 8.28 and the pIC50 [2] was 9.23. For the same molecule, the pKi [3] was 6.24, the Emax [5] was 121% and the Emax (Mu-type opioid receptor [6]) was 65%. It also gave a pEC50 [7] of 9.08.
In the case of `N[C@@H](Cc1ccc(O)cc1)C(=O)N[C@@H]1CCCC[C@H](C(=O)O)NC(=O)[C@H](Cc2ccccc2)NC(=O)CNC1=O`, the pIC50 (Mu-type opioid receptor [1]) was 7.23, the pIC50 [2] was 8.47 and the pKi [3] was 5.40.
With `N[C@@H](Cc1ccc(O)cc1)C(=O)N[C@@H]1C/C=C/C[C@H](C(=O)O)NC(=O)[C@H](Cc2ccccc2)NC(=O)CNC1=O` the pEC50 (Mu-type opioid receptor [4]) was 8.58, the pIC50 (Mu-type opioid receptor [1]) was 8.28 and the pIC50 [2] was 9.12. The pKi [3] was 7.13, the Emax [5] was 128% and the Emax (Mu-type opioid receptor [6]) was 70%. For the same molecule, the pEC50 [7] was 9.06.
